The source made the active and inactive calls. The rule behind the calls is not given here.
Key:
Mucor hiemalis [1] = assay: Antimicrobial activity against Mucor hiemalis IAM 6088 at 50 ug/disk; assay type: functional; settings: for zone of inhibition at 50 µg/disc: read-out: IZ
Mucor hiemalis [2] = assay: Antimicrobial activity against Mucor hiemalis IAM 6088 at 20 ug/disk; assay type: functional; settings: read-out: IZ
Saccharomyces cerevisiae [3] = assay: Antimicrobial activity against Saccharomyces cerevisiae IAM 1438T at 50 ug/disk; assay type: functional; settings: read-out: IZ
Staphylococcus aureus [4] = assay: Antimicrobial activity against Staphylococcus aureus IAM 12544T at 50 ug/disk; assay type: functional; settings: read-out: IZ
Escherichia coli [5] = assay: Antimicrobial activity against Escherichia coli IAM 12119T at 50 ug/disk; assay type: functional; settings: read-out: IZ
Escherichia coli [6] = assay: Antimicrobial activity against Escherichia coli IAM 12119T at 20 ug/disk; assay type: functional; settings: read-out: IZ
[7] = Inhibition of colony formation in Chinese hamster V79 cells; assay type: functional, cell-based; settings: Cricetulus griseus
Method in brief: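 Compound added in DMSO at 0.01–10 μM, then 4 further days of incubation. Colonies counted; relative plating efficiency taken as colony number in sample dish over control dish; EC50 derived.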

Saccharomyces cerevisiae [8] = assay: Antimicrobial activity against Saccharomyces cerevisiae IAM 1438T at 20 ug/disk; assay type: functional; settings: read-out: IZ
Staphylococcus aureus [9] = assay: Antimicrobial activity against Staphylococcus aureus IAM 12544T at 20 ug/disk; assay type: functional; settings: read-out: IZ

| EC50 [7] | Structure (SMILES) | zone of inhibition at 50 µg/disc (Mucor hiemalis [1]) | zone of inhibition at 20 µg/disc (Mucor hiemalis [2]) | zone of inhibition at 50 µg/disc (Saccharomyces cerevisiae [3]) | zone of inhibition at 50 µg/disc (Staphylococcus aureus [4]) | zone of inhibition at 50 µg/disc (Escherichia coli [5]) | zone of inhibition at 20 µg/disc (Escherichia coli [6]) | zone of inhibition at 20 µg/disc (Saccharomyces cerevisiae [8]) | Activity (Mucor hiemalis [1]) | zone of inhibition at 20 µg/disc (Staphylococcus aureus [9]) |
| --- | --- | --- | --- | --- | --- | --- | --- | --- | --- | --- |
| 190 nM | COc1c(OC)c2c(c(CCN(C)C)c1SC)SSS2 | 23 mm | 17.4 mm | 11.8 mm | 10.3 mm | 17.8 mm | 14.4 mm | – | – | – |
| 150 nM | COc1c(OC)c2c(c(CCN(C)C)c1SC)SSSSS2 | 26.2 mm | 19.6 mm | 15.2 mm | 14.2 mm | 17.1 mm | 13.1 mm | 10.5 mm | – | – |
| 200 nM | COc1c(OC)c2c(c(CCN(C)C)c1SC)SSc1c(CCN(C)C)c(SC)c(OC)c(OC)c1Sc1c(OC)c(OC)c(SC)c(CCN(C)C)c1S2 [LISSOCLIBADIN 1] | – | – | – | – | – | – | – | – | – |
| 80 nM | COc1c(SC)c(CCN(C)C)c2sc3c(OC)c(OC)c(SC)c(CCN(C)C)c3ssc2c1OC [LISSOCLIBADIN 2] | 13.8 mm | – | – | – | – | – | – | – | – |
| 340 nM | COc1c(OC)c2c(c(CCN(C)C)c1SC)Sc1c(OC)c(OC)c(SC)c(CCN(C)C)c1S2 [LISSOCLIBADIN 3] | – | – | – | – | – | – | – | – | – |
| 60 nM | COc1cc(CCN(C)C)c2sc3c(OC)c(OC)c(SC)c(CCN(C)C)c3ssc2c1O [LISSOCLIBADIN 5] | – | – | 6.2 mm | 15.8 mm | 11.6 mm | – | – | – | 9 mm |
| 60 nM | COc1cc(CCN(C)C)c2c(c1O)Sc1c(CCN(C)C)c(SC)c(OC)c(OC)c1S2 [LISSOCLIBADIN 6] | – | – | 7.8 mm | 13.8 mm | 10.8 mm | – | – | – | 10 mm |
| 170 nM | COc1cc(CCN(C)C)c2c(c1O)SSc1c(CCN(C)C)cc(OC)c(O)c1SS2 [LISSOCLIBADIN 7] | – | – | 16.8 mm | 13.1 mm | 9.9 mm | – | – | – | 9.4 mm |

| Structure (SMILES) | EC50 [7] | zone of inhibition at 50 µg/disc (Mucor hiemalis [1]) | zone of inhibition at 20 µg/disc (Mucor hiemalis [2]) | zone of inhibition at 50 µg/disc (Saccharomyces cerevisiae [3]) | zone of inhibition at 50 µg/disc (Staphylococcus aureus [4]) | zone of inhibition at 50 µg/disc (Escherichia coli [5]) | zone of inhibition at 20 µg/disc (Escherichia coli [6]) | zone of inhibition at 20 µg/disc (Saccharomyces cerevisiae [8]) | Activity (Mucor hiemalis [1]) | zone of inhibition at 20 µg/disc (Staphylococcus aureus [9]) |
| --- | --- | --- | --- | --- | --- | --- | --- | --- | --- | --- |
| COc1cc(CCN(C)C)c2sc3c(O)c(OC)cc(CCN(C)C)c3ssc2c1O [LISSOCLIBADIN 4] | 710 nM | – | – | – | 13.1 mm | 15.7 mm | – | – | inactive | 10.8 mm |
| COc1c(OC)c2c(c(CCN(C)C)c1SC)Sc1c(CCN(C)C)c(SC)c(OC)c(OC)c1S2 [LISSOCLINOTOXIN E] | 270 nM | – | – | – | – | – | – | – | – | – |
| COc1c(SC)c(CCN(C)C)c2sc3c(CCN(C)C)c(SC)c(OC)c(OC)c3ssc2c1OC [LISSOCLINOTOXIN F] | 280 nM | 18 mm | 10.5 mm | – | – | – | – | – | – | – |

Reference: ChEMBL document CHEMBL1142240, “Lissoclibadins 4-7, polysulfur aromatic alkaloids from the Indonesian ascidian Lissoclinum cf. badium” (J Nat Prod, 2007)
